Results published in ChEMBL document CHEMBL1150781, “High-level gentamicin resistance mediated by a Tn4001-like transposon in seven nonclonal hospital isolates of Streptococcus pasteurianus” (2007).
Converted amounts (≈) assume the structure as drawn.

What was measured:
Type in all cases: functional
[1] = test system: Streptococcus pasteurianus; test: Antibacterial activity against high-level gentamicin resistant Streptococcus pasteurianus SB30 isolate carrying transposon-borne resistance gene [aac(6')Ie-aph(2'')Ia] by agar dilution method
In short: (§1)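 MIC by agar dilution following CLSI guidelines; test organisms were clinical S. bovis/S. pasteurianus isolates recovered from blood cultures.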

Streptococcus equinus = test: Antibacterial activity against Streptococcus bovis ATCC 33317 by agar dilution method
In short: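 MIC read by agar dilution against S. bovis/S. pasteurianus, run to CLSI guidelines.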

[2] = test system: Streptococcus pasteurianus; test: Antibacterial activity against high-level gentamicin resistant Streptococcus pasteurianus SB41 isolate carrying transposon-borne resistance gene [aac(6')Ie-aph(2'')Ia] by agar dilution method; in short: as §1
[3] = test system: Streptococcus pasteurianus; test: Antibacterial activity against high-level gentamicin resistant Streptococcus pasteurianus SB34 isolate carrying transposon-borne resistance gene [aac(6')Ie-aph(2'')Ia] by agar dilution method; in short: as §1
[4] = test system: Streptococcus pasteurianus; test: Antibacterial activity against high-level gentamicin resistant Streptococcus pasteurianus SB28 isolate carrying transposon-borne resistance gene [aac(6')Ie-aph(2'')Ia] by agar dilution method; in short: as §1
[5] = test system: Streptococcus pasteurianus; test: Antibacterial activity against high-level gentamicin resistant Streptococcus pasteurianus SB40 isolate carrying transposon-borne resistance gene [aac(6')Ie-aph(2'')Ia] by agar dilution method; in short: as §1
Enterococcus faecalis = test: Antimicrobial activity against Enterococcus faecalis ATCC 29212 by agar dilution method
[6] = test system: Streptococcus pasteurianus; test: Antibacterial activity against high-level gentamicin resistant Streptococcus pasteurianus SB10 isolate carrying transposon-borne resistance gene [aac(6')Ie-aph(2'')Ia] by agar dilution method; in short: as §1
[7] = test system: Streptococcus pasteurianus; test: Antibacterial activity against high-level gentamicin resistant Streptococcus pasteurianus SB33 isolate carrying transposon-borne resistance gene [aac(6')Ie-aph(2'')Ia] by agar dilution method; in short: as §1

NCC[C@H](O)C(=O)N[C@@H]1C[C@H](N)[C@@H](O[C@H]2O[C@H](CN)[C@@H](O)[C@H](O)[C@H]2O)[C@H](O)[C@H]1O[C@H]1O[C@H](CO)[C@@H](O)[C@H](N)[C@H]1O [AMIKACIN]
MIC [1]: 128 µg/mL (≈ 219 µM)
MIC (Streptococcus equinus): 64 µg/mL (≈ 109 µM)
MIC [2]: 32 µg/mL (≈ 54.6 µM)
MIC [3]: 32 µg/mL (≈ 54.6 µM)
MIC [4]: 512 µg/mL (≈ 874 µM)
MIC [5]: 32 µg/mL (≈ 54.6 µM)
MIC (Enterococcus faecalis): 64 µg/mL (≈ 109 µM)
MIC [6]: 64 µg/mL (≈ 109 µM)
MIC [7]: 32 µg/mL (≈ 54.6 µM)

CCC[C@@H]1C[C@@H](C(=O)N[C@@H]([C@H]2O[C@H](SC)[C@H](O)[C@@H](O)[C@H]2O)[C@H](C)Cl)N(C)C1 [CLINDAMYCIN]
MIC [1]: 0.5 µg/mL (≈ 1.18 µM)
MIC (Streptococcus equinus): < 0.03 µg/mL
MIC [2]: 512 µg/mL (≈ 1200 µM)
MIC [3]: 128 µg/mL (≈ 301 µM)
MIC [4]: 16 µg/mL (≈ 37.6 µM)
MIC [5]: 512 µg/mL (≈ 1200 µM)
MIC (Enterococcus faecalis): 4 µg/mL (≈ 9.41 µM)
MIC [6]: 256 µg/mL (≈ 602 µM)
MIC [7]: 512 µg/mL (≈ 1200 µM)

CC[C@H]1OC(=O)[C@H](C)[C@@H](O[C@H]2C[C@@](C)(OC)[C@@H](O)[C@H](C)O2)[C@H](C)[C@@H](O[C@@H]2O[C@H](C)C[C@H](N(C)C)[C@H]2O)[C@](C)(O)C[C@@H](C)C(=O)[C@H](C)[C@@H](O)[C@]1(C)O [ERYTHROMYCIN]
MIC [1]: > 512 µg/mL
MIC (Streptococcus equinus): 0.06 µg/mL (≈ 0.0818 µM)
MIC [2]: > 512 µg/mL
MIC [3]: > 512 µg/mL
MIC [4]: > 512 µg/mL
MIC [5]: > 512 µg/mL
MIC (Enterococcus faecalis): 2 µg/mL (≈ 2.73 µM)
MIC [6]: > 512 µg/mL
MIC [7]: > 512 µg/mL

NC[C@H]1O[C@H](O[C@H]2[C@H](O)[C@@H](O[C@H]3O[C@H](CO)[C@@H](O)[C@H](N)[C@H]3O)[C@H](N)C[C@@H]2N)[C@H](O)[C@@H](O)[C@@H]1O [KANAMYCIN]
MIC [1]: 4100 µg/mL (≈ 8450 µM)
MIC (Streptococcus equinus): 128 µg/mL (≈ 264 µM)
MIC [2]: > 4100 µg/mL
MIC [3]: > 4100 µg/mL
MIC [4]: > 4100 µg/mL
MIC [5]: > 4100 µg/mL
MIC (Enterococcus faecalis): 16 µg/mL (≈ 33 µM)
MIC [6]: > 4100 µg/mL
MIC [7]: 4100 µg/mL (≈ 8450 µM)

CN(C)c1ccc(O)c2c1C[C@H]1C[C@H]3[C@H](N(C)C)C(O)=C(C(N)=O)C(=O)[C@@]3(O)C(O)=C1C2=O [MINOCYCLINE]
MIC [1]: 8 µg/mL (≈ 17.5 µM)
MIC [2]: 8 µg/mL (≈ 17.5 µM)
MIC [3]: 0.12 µg/mL (≈ 0.262 µM)
MIC [4]: 16 µg/mL (≈ 35 µM)
MIC [5]: 16 µg/mL (≈ 35 µM)
MIC [6]: 8 µg/mL (≈ 17.5 µM)
MIC [7]: 16 µg/mL (≈ 35 µM)

CCN[C@@H]1C[C@H](N)[C@@H](O[C@H]2OC(CN)=CC[C@H]2N)[C@H](O)[C@H]1O[C@H]1OC[C@](C)(O)[C@H](NC)[C@H]1O [NETILMICIN]
MIC [1]: 128 µg/mL (≈ 269 µM)
MIC (Streptococcus equinus): 16 µg/mL (≈ 33.6 µM)
MIC [2]: 8 µg/mL (≈ 16.8 µM)
MIC [3]: 32 µg/mL (≈ 67.3 µM)
MIC [4]: 512 µg/mL (≈ 1080 µM)
MIC [5]: 16 µg/mL (≈ 33.6 µM)
MIC (Enterococcus faecalis): 4 µg/mL (≈ 8.41 µM)
MIC [6]: 64 µg/mL (≈ 135 µM)
MIC [7]: 16 µg/mL (≈ 33.6 µM)

CN[C@@H]1[C@H](O[C@H]2[C@H](O[C@H]3[C@H](O)[C@@H](O)[C@H](N=C(N)N)[C@@H](O)[C@@H]3N=C(N)N)O[C@@H](C)[C@]2(O)C=O)O[C@@H](CO)[C@H](O)[C@H]1O [STREPTOMYCIN]
MIC [1]: 64 µg/mL (≈ 110 µM)
MIC (Streptococcus equinus): 64 µg/mL (≈ 110 µM)
MIC [2]: 32 µg/mL (≈ 55 µM)
MIC [3]: 32 µg/mL (≈ 55 µM)
MIC [4]: 64 µg/mL (≈ 110 µM)
MIC [5]: 32 µg/mL (≈ 55 µM)
MIC (Enterococcus faecalis): 32 µg/mL (≈ 55 µM)
MIC [6]: 32 µg/mL (≈ 55 µM)
MIC [7]: 32 µg/mL (≈ 55 µM)

CN(C)[C@@H]1C(O)=C(C(N)=O)C(=O)[C@@]2(O)C(O)=C3C(=O)c4c(O)cccc4[C@@](C)(O)[C@H]3C[C@@H]12 [TETRACYCLINE]
MIC [1]: 128 µg/mL (≈ 288 µM)
MIC (Streptococcus equinus): 0.25 µg/mL (≈ 0.563 µM)
MIC [2]: 256 µg/mL (≈ 576 µM)
MIC [3]: 0.25 µg/mL (≈ 0.563 µM)
MIC [4]: 128 µg/mL (≈ 288 µM)
MIC [5]: 256 µg/mL (≈ 576 µM)
MIC (Enterococcus faecalis): 16 µg/mL (≈ 36 µM)
MIC [6]: 128 µg/mL (≈ 288 µM)
MIC [7]: 256 µg/mL (≈ 576 µM)
